The record followed here is article PMC8693849 (RSC Advances, 2021).

For one test, the system named is S. pyogenes (ATCC 19615). Description: Agar diffusion method, zone of inhibition. Conditions: Streptococcus pyogenes, ATCC19615, 24 h, read-out: Diameter of zone inhibition. The format is cell-based, Streptococcus pyogenes. (In general: In agar diffusion tests the substance spreads into inoculated agar from a disc or well.)
The subject of a further test is P. fluorescens (S 97). Description: Agar diffusion method, zone of inhibition. Type of test: cell-based, Pseudomonas fluorescens. Conditions: for zone of inhibition at 10 µg/mL / zone of inhibition at 15 µg/mL: Pseudomonas fluorescens, 24 h, read-out: Diameter of zone inhibition; for Diameter of zone inhibition: P. fluorescens (S 97), average of triplicate. In a few lines: (§1)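 Bacterial strains were tested by agar diffusion on nutrient agar (peptone 5 and meat extract 3 g L⁻¹ in distilled water, pH 7.0, 2% agar, autoclaved 121 °C for 20 min). Each test compound (1 mg) was dissolved in 1 mL DMSO and made up to 10 mL with sterile water (100 μg mL⁻¹ stock). The solution was placed in the agar, and inhibition zones were measured after 24 h incubation. Values are the mean of triplicate readings.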

The test system of a further test is S. aureus (ATCC 25923). Description: Agar diffusion method, zone of inhibition. The format is cell-based, Staphylococcus aureus. The following applies: for zone of inhibition at 10 µg/mL / zone of inhibition at 15 µg/mL: Staphylococcus aureus, ATCC25923, 24 h, read-out: Diameter of zone inhibition. In a few lines:
as §1

Test [1] has as its system MRSA1 (methicillin resistant S. aureus). In words: Zone of inhibition against MDR clinical isolate. Type of test: cell-based. The following applies: for zone of inhibition at 15 µg/mL: Staphylococcus aureus, read-out: Diameter of zone inhibition.
In test [2] the test system is K. pneumoniae (MDR clinical isolate). In words: Zone of inhibition against MDR clinical isolate. The format is cell-based. Conditions: for zone of inhibition at 15 µg/mL: Klebsiella pneumoniae, read-out: Diameter of zone inhibition.
The subject of test [3] is P. phaseolicola (GSPB 2828). Description: Agar diffusion method, zone of inhibition. Conditions: for zone of inhibition at 10 µg/mL / zone of inhibition at 15 µg/mL: Pseudomonas, 24 h, read-out: Diameter of zone inhibition. The format is cell-based, Pseudomonas phaseolicola. In a few lines: as §1
In another test the test system is Gram-positive bacteria. In words: Agar diffusion method. The format is cell-based, S. aureus (ATCC 25923) and S. pyogenes (ATCC 19615). The following applies: summary of Table 1. A digest of the protocol: as §1
The test system of test [4] is MRSA1 (methicillin resistant S. aureus). In words: Minimal inhibitory concentration. Type of test: cell-based. In a few lines:
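Broth microdilution against MDR clinical isolates: 80 μl Mueller–Hinton broth plus 20 μl tween 80 received 100 μl test compound, then two-fold serial dilution. Each well was inoculated with 100 μl of 0.5 McFarland suspension ([…]) and incubated covered at 35 ± 2 °C for 24 h. MIC is the lowest concentration inhibiting growth.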

The next test concerns C. albicans. In words: Agar diffusion method, zone of inhibition. Type of test: cell-based, Candida albicans. Conditions: for Diameter of zone inhibition: C. albicans, average of triplicate; for zone of inhibition at 10 µg/mL / zone of inhibition at 15 µg/mL: Candida albicans, 24 h, read-out: Diameter of zone inhibition. A digest of the protocol: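 For agar diffusion against C. albicans, each test compound (1 mg) was dissolved in 1 mL DMSO and diluted to 10 mL with sterile water (100 μg mL⁻¹ stock). The solution was placed in the agar, and the inhibition zone diameter was read after 24 h. Values are the average of triplicate readings.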

A further test relates to Gram-negative bacteria. In words: Agar diffusion method. The format is cell-based, P. phaseolicola (GSPB 2828) and P. fluorescens (S 97). The following applies: summary of Table 1. In a few lines: as §1

In brackets after ≈: the same amount, converted by molar mass.

As usually defined, the zone of inhibition is the size of the clear area around the sample on an inoculated plate. Turning to `CC(=O)C1=C(C)N2NC(c3ccccc3O)N(C(C)C(=O)O)C2=NC1c1ccc(Cl)cc1` (stereo not shown) [Compound 2a, 2-(6-Acetyl-5-(4-chlorophenyl)-2-(2-hydroxyphenyl)-7-methyl-1,2-dihydro-[1,2,4]triazolo[1,5-a]pyrimidin-3(5H)-yl)propanoic acid], the zone of inhibition at 10 µg/mL stood at 12 mm in the test with S. pyogenes (ATCC 19615), 16 mm with P. fluorescens (S 97) and 10 mm in the test with S. aureus (ATCC 25923). Also, the zone of inhibition at 15 µg/mL in the test with S. aureus (ATCC 25923) is 16 mm.
As usually defined, the MIC is the least concentration at which growth counts as inhibited. Read a low MIC as greater potency. On to “2-(5-(4-Chlorophenyl)-6-cyano-2-(2-hydroxyphenyl)-7-imino-2-methyl-1,2-dihydro-[1,2,4]triazolo[1,5-a]pyrimidin-3(7H)-yl)-3-(1H-indol-3-yl)propanoic acid [Compound 8d]”, for which the “Diameter of zone inhibition” value in test [1] (MRSA1 clinical isolate, 15 μg mL^−1) came to 25 mm; in test [2] (MDR K. pneumoniae clinical isolate, 15 μg mL^−1), 10 mm; in test [3] (P. phaseolicola (GSPB 2828), 15 μg mL^−1, 24 h, average of triplicate) it was 24 mm; in the test on C. albicans (10 μg mL^−1, 24 h), 6 mm; with C. albicans (15 μg mL^−1, 24 h), 7 mm; with P. fluorescens (S 97) (10 μg mL^−1, 24 h), 12 mm. Also, the “Diameter of zone inhibition” value in the test on P. fluorescens (S 97) (15 μg mL^−1, 24 h) is 22 mm; in the test on S. aureus (ATCC 25923) (S. aureus (ATCC 25923), 15 μg mL^−1, 24 h, average of triplicate) it was 29 mm. Further, the “Activity against Gram-positive bacteria” value with Gram-positive bacteria is recorded as “active”. The same compound had an MIC in test [4] (MRSA1 clinical isolate, Table 2) of 50 µg/mL.
As for `CCOC(=O)C1=C(C)N2NC(C)(c3ccccc3O)N(C(C)C(=O)O)C2=NC1c1ccc(Cl)cc1` (stereo not shown) [Compound 3b, 2-(5-(4-Chlorophenyl)-6-(ethoxycarbonyl)-2-(2-hydroxyphenyl)-2,7-dimethyl-1,2-dihydro-[1,2,4]triazolo[1,5-a]pyrimidin-3(5H)-yl)propanoic acid], the zone of inhibition at 15 µg/mL is 12 mm in [1]; 24 mm with S. pyogenes (ATCC 19615); 27 mm in test [2]; 12 mm with C. albicans; 25 mm in the test on S. aureus (ATCC 25923). Moreover, the zone of inhibition at 10 µg/mL in the test on C. albicans is 10 mm; in the test on S. aureus (ATCC 25923) it was 12 mm. Moreover, the “Activity against Gram-negative bacteria” value with Gram-negative bacteria is “active”.
As for `CC(=O)C1=C(C)N2NC(C)(c3ccccc3O)N(C(C)C(=O)O)C2=NC1c1ccc(Cl)cc1` (stereo not shown) [Compound 2b, 2-(6-Acetyl-5-(4-chlorophenyl)-2-(2-hydroxyphenyl)-2,7-dimethyl-1,2-dihydro-[1,2,4]triazolo[1,5-a]pyrimidin-3(5H)-yl)propanoic acid], the zone of inhibition at 15 µg/mL in test [1] came to 8 mm; in [2], 25 mm; in the test on C. albicans it was 8 mm; with P. fluorescens (S 97) it was 29 mm. Besides, the zone of inhibition at 10 µg/mL with S. pyogenes (ATCC 19615) was 10 mm; in test [3] it was 16 mm; with C. albicans, 6 mm; in the test on P. fluorescens (S 97) it was 15 mm; in the test on S. aureus (ATCC 25923), 12 mm. The “Activity against Gram-negative bacteria” value with Gram-negative bacteria is reported as “active”.
With `CC(=O)OCC1=C(C(=O)O)N2C(=O)[C@@H](NC(=O)Cc3cccs3)[C@H]2SC1` [Cephalothin, reference compound], the zone of inhibition at 10 µg/mL in the test on S. pyogenes (ATCC 19615) was 30 mm; with S. aureus (ATCC 25923) it was 28 mm. Moreover, the zone of inhibition at 15 µg/mL in the test with S. pyogenes (ATCC 19615) turned out to be 30 mm; in the test on S. aureus (ATCC 25923), 28 mm.
Take `CC(C(=O)O)N1C2=NC(c3ccc(Cl)cc3)c3c([nH]c(=O)[nH]c3=O)N2NC1(C)c1ccccc1O` (stereo not shown) [Compound 5, 2-(5-(4-Chlorophenyl)-2-(2-hydroxyphenyl)-2-methyl-6,8-dioxo-1,2,6,7,8,9-hexahydropyrimido[5,4-e][1,2,4]triazolo[1,5-a]pyrimidin-3(5H)-yl)propanoic acid]: the zone of inhibition at 15 µg/mL in test [1] is 8 mm; in the test with S. pyogenes (ATCC 19615) it was 25 mm; in test [2], 23 mm; in [3] it was 30 mm; in the test with C. albicans, 9 mm; in the test with P. fluorescens (S 97), 28 mm. Also, the zone of inhibition at 15 µg/mL in the test with S. aureus (ATCC 25923) is 26 mm. Moreover, the figures for the zone of inhibition at 10 µg/mL in the test on S. pyogenes (ATCC 19615), in the test on C. albicans and with P. fluorescens (S 97) were 11 mm, 7 mm and 15 mm, respectively. Besides, the “Activity against Gram-negative bacteria” value with Gram-negative bacteria was “active”.
For `CC(C(=O)O)N1C2=NC(c3ccc(Cl)cc3)C3=C(CC(C)(C)CC3=O)N2NC1(C)c1ccccc1O` (stereo not shown) [Compound 7, 2-(5-(4-Chlorophenyl)-2-(2-hydroxyphenyl)-2,8,8-trimethyl-6-oxo-1,2,6,7,8,9-hexahydro-[1,2,4]triazolo[1,5-a]quinazolin-3(5H)-yl)propanoic acid], the zone of inhibition at 15 µg/mL turned out to be 8 mm in [1]; 20 mm in the test on S. pyogenes (ATCC 19615); 20 mm in test [2]; 11 mm with C. albicans; 23 mm in the test with S. aureus (ATCC 25923). Besides, the zone of inhibition at 10 µg/mL was found to be 12 mm in the test on S. pyogenes (ATCC 19615), 19 mm in test [3], 10 mm in the test with C. albicans and 15 mm in the test on S. aureus (ATCC 25923). Further, the “Activity against Gram-negative bacteria” value in the test with Gram-negative bacteria is “active”.
For `Clc1ccccc1C(c1ccccc1)(c1ccccc1)n1ccnc1` [Clotrimazole, reference compound], in the test with C. albicans, the zone of inhibition at 10 µg/mL was found to be 36 mm and the zone of inhibition at 15 µg/mL was 44 mm.
For the compound `CCOC(=O)C1=C(C)N2NC(C)(c3ccccc3O)N(C(Cc3c[nH]c4ccccc34)C(=O)O)C2=NC1c1ccc(Cl)cc1` (stereo not shown) [Compound 3d, 2-(5-(4-Chlorophenyl)-6-(ethoxycarbonyl)-2-(2-hydroxyphenyl)-2,7-dimethyl-1,2-dihydro-[1,2,4]triazolo[1,5-a]pyrimidin-3(5H)-yl)-3-(1H-indol-3-yl)propanoic acid], the zone of inhibition at 15 µg/mL is 6 mm in test [1], 6 mm in [2], 23 mm in test [3] and 10 mm in the test on C. albicans. For the same compound, the zone of inhibition at 10 µg/mL in [3] is 11 mm; in the test on C. albicans it was 9 mm; in the test on P. fluorescens (S 97), 10 mm. In addition, the “Activity against Gram-positive bacteria” value with Gram-positive bacteria is listed as “active”.
Turning to `O=C(N[C@H](CO)[C@H](O)c1ccc([N+](=O)[O-])cc1)C(Cl)Cl` [Chloramphenicol, reference compound], in [3], the zone of inhibition at 10 µg/mL is 25 mm and the zone of inhibition at 15 µg/mL stood at 25 mm. Further, in the test on P. fluorescens (S 97), the zone of inhibition at 10 µg/mL was 30 mm and the zone of inhibition at 15 µg/mL amounted to 30 mm.
Turning to `CC(C(=O)O)N1C2=NC(c3ccc(Cl)cc3)C3=C(CCCC3=O)N2NC1(C)c1ccccc1O` (stereo not shown) [Compound 6, 2-(5-(4-Chlorophenyl)-2-(2-hydroxyphenyl)-2-methyl-6-oxo-1,2,6,7,8,9-hexahydro-[1,2,4]triazolo[1,5-a]quinazolin-3(5H)-yl)propanoic acid], the zone of inhibition at 15 µg/mL in [1] was 10 mm; in the test with S. pyogenes (ATCC 19615), 24 mm; in test [2] it was 22 mm; in [3], 29 mm; in the test with C. albicans, 8 mm; in the test with S. aureus (ATCC 25923), 25 mm. Also, the zone of inhibition at 10 µg/mL was determined as 10 mm in the test on S. pyogenes (ATCC 19615), 7 mm in the test with C. albicans, 19 mm with P. fluorescens (S 97) and 15 mm with S. aureus (ATCC 25923). The “Activity against Gram-negative bacteria” value in the test on Gram-negative bacteria is listed as “active”.
As for `CC(=O)C1=C(C)N2NC(c3ccccc3O)N(C(Cc3c[nH]c4ccccc34)C(=O)O)C2=NC1c1ccc(Cl)cc1` (stereo not shown) [Compound 2c, 2-(6-Acetyl-5-(4-chlorophenyl)-2-(2-hydroxyphenyl)-7-methyl-1,2-dihydro-[1,2,4]triazolo[1,5-a]pyrimidin-3(5H)-yl)-3-(1H-indol-3-yl)propanoic acid], the zone of inhibition at 15 µg/mL in [1] came out at 26 mm; in test [2], 8 mm; in test [3] it was 23 mm; in the test with C. albicans it was 9 mm; in the test on P. fluorescens (S 97), 22 mm. The zone of inhibition at 10 µg/mL is 11 mm in [3], 6 mm with C. albicans and 12 mm in the test with P. fluorescens (S 97). Moreover, the “Activity against Gram-positive bacteria” value in the test with Gram-positive bacteria is “active”. The MIC came to 25 µg/mL (≈ 43.9 µM) in test [4] (MRSA1, Table 4) and 25 µg/mL (≈ 43.9 µM) in test [4] (Staphylococcus aureus). In test [4] (MRSA1 vs VERO cells), the “SI (selectivity index, CC50/MIC)” value was 10.
